Experimental data from different studies.
Protocols differ between the studies behind these lines.
Target: Ankyrin repeat and protein kinase domain-containing protein 1 (ANKK1, Homo sapiens, UniProt Q8NFD2)
Residues used in one study (Q8NFD2 1-765): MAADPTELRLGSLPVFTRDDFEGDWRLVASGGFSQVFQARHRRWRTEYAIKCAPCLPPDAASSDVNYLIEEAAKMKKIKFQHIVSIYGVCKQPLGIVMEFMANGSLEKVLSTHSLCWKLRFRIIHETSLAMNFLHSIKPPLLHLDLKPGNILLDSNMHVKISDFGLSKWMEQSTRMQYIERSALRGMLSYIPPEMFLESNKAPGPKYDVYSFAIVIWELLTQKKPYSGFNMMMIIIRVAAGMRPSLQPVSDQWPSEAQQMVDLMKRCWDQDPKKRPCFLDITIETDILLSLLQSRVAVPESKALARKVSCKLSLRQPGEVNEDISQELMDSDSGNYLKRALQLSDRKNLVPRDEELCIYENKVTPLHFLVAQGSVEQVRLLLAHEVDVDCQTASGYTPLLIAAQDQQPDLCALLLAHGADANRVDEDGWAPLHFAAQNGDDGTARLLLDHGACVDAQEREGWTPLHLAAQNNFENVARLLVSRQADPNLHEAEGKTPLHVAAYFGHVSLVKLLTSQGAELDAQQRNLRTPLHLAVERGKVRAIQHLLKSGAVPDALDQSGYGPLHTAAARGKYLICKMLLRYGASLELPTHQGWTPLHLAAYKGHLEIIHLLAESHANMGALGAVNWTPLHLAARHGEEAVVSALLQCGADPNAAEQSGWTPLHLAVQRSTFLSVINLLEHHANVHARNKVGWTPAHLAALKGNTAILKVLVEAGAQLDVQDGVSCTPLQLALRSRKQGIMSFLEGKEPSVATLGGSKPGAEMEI

SMILES	test	setting	remaining binding
N#Cc1ccc(Nc2ccc3[nH]c(=O)[nH]c3c2)c(Cl)c1	cell-free assay, competition with immobilised ligand	1 µM	100%
O=C(Nc1c[nH]nc1C(=O)NC1CCNCC1)c1cc(F)cc(F)c1	binding, competition with immobilised ligand	1 µM	100%
COc1cnc(Nc2cccc(S(N)(=O)=O)c2)nc1N1CCN(c2ccccc2)CC1	binding, competition with immobilised ligand	1 µM	97%
CN(C)c1nccc(-c2cnn3ncccc23)n1	binding	1 µM	100%
O=C(NCCCC1CCCCC1)c1ccc(CNC(=O)c2cnn(-c3ccccc3)c2C(F)(F)F)cc1	cell-free assay, competition with immobilised ligand	0.1 µM	100%
CN(CCCC(F)(F)F)c1nccc(-c2cnn3ncccc23)n1	binding	1 µM	95%
O=C(NCCCN1CCOCC1)c1ccc(Nc2ncc(Cl)c(-c3ccc(Cl)s3)n2)cc1	binding, competition with immobilised ligand	1 µM	77%
Cc1cnn2ncc(-c3ccnc(N(C)C)n3)c2c1	binding	1 µM	100%
O=c1nc(-c2ccccn2)sc2ccccc12	binding, competition with immobilised ligand	1 µM	100%
Nc1ncc2c(n1)-c1c([nH]c3ccc(C#CC4CC4)cc13)CCCC2	binding, competition with immobilised ligand	1 µM	85%
FC(F)(F)Oc1cccc(-c2cnc3ccc(-c4ccncc4)nn23)c1	cell-free assay, competition with immobilised ligand	5 µM	70%
c1ccc(N2CCN(Cc3nc4ccccc4[nH]3)CC2)nc1	binding, competition with immobilised ligand	1 µM	100%
O=C(c1ccc(Nc2nccc(-c3cc4ccccc4s3)n2)cc1)N1CCC(N2CCCC2)CC1	binding, competition with immobilised ligand	1 µM	71%
CO[C@@H](C)c1c(Nc2ccc([C@@H](N(C)C(=O)C3CCS(=O)(=O)CC3)C(F)(F)F)cc2)cnc2cc(Cl)nn12	cell-free assay, competition with immobilised ligand	1 µM	100%
CN(c1nccc(-c2cnn3ncccc23)n1)C1CC1	binding	1 µM	100%
COc1cnc(Nc2cccc(S(N)(=O)=O)c2)nc1N1CCN(c2ccccc2)C(=O)C1	binding, competition with immobilised ligand	1 µM	82%
CN(C)c1ncc(F)c(-c2cnn3ncccc23)n1	binding	1 µM	69%
C=CC(=O)N1CCC(C(=O)NCC(=O)N2CCN(c3nc(-c4cnc(N)nc4C(F)F)nc(N4CCOCC4)n3)CC2)CC1	binding, competition with immobilised ligand	1 µM	100%
C[C@@H]1CCN(c2nccc(-c3cnn4ncccc34)n2)C1	binding	1 µM	81%
O=C(N1CCS(=O)(=O)CC1)N1C[C@H](c2ccc(OC(F)(F)F)cc2)C[C@H](c2nc(C3CC3)no2)C1	cell-free assay, competition with immobilised ligand	1 µM	100%
O=C(c1ccc(Nc2ncc(Cl)c(-c3ccc(Cl)s3)n2)cc1)N1CCC(N2CCCC2)CC1	binding, competition with immobilised ligand	1 µM	61%
